Active and inactive are the calls of the source. No cut-off for these calls is given here.
Tests used:
[1] = biological target: DNA topoisomerase 2-alpha (Homo sapiens) (UniProt P11388); assay: Inhibition of human DNA topoisomerase-2alpha ATPase activity at 400 uM using supercoiled pBR322 DNA as substrate after 1 hr by malachite green dye based assay relative to control
Summary of the method: (§1)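 Topo IIα ATPase: 4 units of enzyme with 100 ng supercoiled pBR322 and 250 µM ATP in 10 mM Tris-HCl pH 7.9, 50 mM NaCl, 50 mM KCl, 5 mM MgCl2, 0.1 mM EDTA, 15 µg/mL BSA at 37 °C for 1 h. Malachite green reagent was then added for 30 min at room temperature, and released phosphate was read at 620 nm.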

[2] = biological target: DNA topoisomerase 2-alpha (Homo sapiens) (UniProt P11388); assay: Inhibition of human DNA topoisomerase-2alpha ATPase activity at 300 uM using supercoiled pBR322 DNA as substrate after 1 hr by malachite green dye based assay relative to control; summary of the method: as §1
[3] = biological target: DNA topoisomerase 2-alpha (Homo sapiens) (UniProt P11388); assay: Inhibition of human DNA topoisomerase-2alpha ATPase activity at 200 uM using supercoiled pBR322 DNA as substrate after 1 hr by malachite green dye based assay relative to control; summary of the method: as §1
[4] = biological target: T1, DNA topoisomerase 1 (Homo sapiens) (UniProt P11387); assay: Inhibition of human DNA topoisomerase-1 at 100 uM using supercoiled pBR322 DNA as substrate after 30 mins by ethidium bromide staining based agarose gel electrophoresis relative to control
T1 sequence (whole entry): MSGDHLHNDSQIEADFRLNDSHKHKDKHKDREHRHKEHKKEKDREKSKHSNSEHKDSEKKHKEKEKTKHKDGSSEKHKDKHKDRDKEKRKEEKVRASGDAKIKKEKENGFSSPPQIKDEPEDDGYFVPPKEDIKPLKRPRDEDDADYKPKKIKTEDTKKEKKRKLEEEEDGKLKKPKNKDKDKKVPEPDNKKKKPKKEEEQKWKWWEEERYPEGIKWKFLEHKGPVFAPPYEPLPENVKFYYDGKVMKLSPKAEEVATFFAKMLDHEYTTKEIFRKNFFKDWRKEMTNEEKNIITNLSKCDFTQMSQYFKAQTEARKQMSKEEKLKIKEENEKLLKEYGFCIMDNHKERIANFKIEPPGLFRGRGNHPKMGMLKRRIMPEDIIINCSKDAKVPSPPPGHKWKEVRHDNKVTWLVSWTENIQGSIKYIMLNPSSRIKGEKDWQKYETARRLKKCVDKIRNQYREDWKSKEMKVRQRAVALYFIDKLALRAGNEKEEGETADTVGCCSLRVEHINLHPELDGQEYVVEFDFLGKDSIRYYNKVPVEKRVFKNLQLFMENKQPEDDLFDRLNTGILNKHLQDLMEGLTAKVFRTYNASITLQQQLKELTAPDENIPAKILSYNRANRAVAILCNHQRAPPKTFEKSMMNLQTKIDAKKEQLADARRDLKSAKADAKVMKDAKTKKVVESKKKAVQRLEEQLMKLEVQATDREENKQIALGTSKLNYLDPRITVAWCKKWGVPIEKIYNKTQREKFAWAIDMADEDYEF
Summary of the method: (§2)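 Recombinant human topo I, 1 unit (the amount that fully relaxes supercoiled pBR322), with 100 ng pBR322 DNA at 37 °C for 30 min in 10 mM Tris-HCl pH 7.9, 150 mM NaCl, 0.1% BSA. Compounds were screened at 100 µM, and those above 30% inhibition were retested at 20 µM. Products ran on 1% agarose at 15 V for 7 h in TAE with ethidium bromide staining. Mean ± S.D. from three experiments in triplicate.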

[5] = biological target: T1, DNA topoisomerase 1 (Homo sapiens); assay: Inhibition of human DNA topoisomerase-1 at 20 uM using supercoiled pBR322 DNA as substrate after 30 mins by ethidium bromide staining based agarose gel electrophoresis relative to control; summary of the method: as §2
[6] = biological target: DNA topoisomerase 2-alpha (Homo sapiens) (UniProt P11388); assay: Inhibition of human DNA topoisomerase-2alpha at 100 uM using supercoiled pBR322 DNA as substrate after 30 mins by ethidium bromide staining based agarose gel electrophoresis relative to control
Summary of the method: (§3)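 Human topo IIα, 1 unit set by full relaxation of pBR322, with 100 ng pBR322 for 30 min in 10 mM Tris-HCl pH 7.9, 50 mM NaCl, 5 mM MgCl2, 1 mM EDTA and BSA. Stop was with EDTA. Screening was at 100 µM, with retest at 20 µM if inhibition exceeded 30%. Gel was 1% agarose at 25 V for 4 h in TAE, stained with ethidium bromide. Mean ± S.D. from three experiments in triplicate.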

[7] = biological target: DNA topoisomerase 2-alpha (Homo sapiens) (UniProt P11388); assay: Inhibition of human DNA topoisomerase-2alpha at 20 uM using supercoiled pBR322 DNA as substrate after 30 mins by ethidium bromide staining based agarose gel electrophoresis relative to control; summary of the method: as §3
[8] = Antiproliferative activity against human HCT15 cells after 72 hrs by CCK8 assay; type: functional, cell-based; details: HCT-15, 72 h
Summary of the method: (§4)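 Cells seeded at 2–4 × 10^4 per well, grown overnight in medium with 10% FBS at 37 °C and 5% CO2. After 4 h FBS starvation they were exposed to graded compound concentrations for 72 h. CCK-8 was added for a further 4 h and absorbance read at 450 nm. IC50 came from a four-parameter logistic fit.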

[9] = Antiproliferative activity against human T47D cells after 72 hrs by CCK8 assay; type: functional, cell-based; summary of the method: as §4
[10] = Antiproliferative activity against human DU145 cells after 72 hrs by CCK8 assay; type: functional, cell-based; details: DU-145, 72 h; summary of the method: as §4
[11] = Antiproliferative activity against human HeLa cells after 72 hrs by CCK8 assay; type: functional, cell-based; summary of the method: as §4
[12] = Antiproliferative activity against HEK293 cells after 72 hrs by CCK8 assay; type: cell-based; details: Homo sapiens, HEK293, 72 h; summary of the method: as §4
[13] = Antiproliferative activity against HFL1 cells after 72 hrs by CCK8 assay; type: cell-based; details: Homo sapiens, HFL1, 72 h; summary of the method: as §4
[14] = biological target: DNA topoisomerase 2-alpha (Homo sapiens) (UniProt P11388); assay: Inhibition of human DNA topoisomerase-2alpha at 500 uM using supercoiled pBR322 DNA as substrate after 20 mins by ethidium bromide staining based agarose gel electrophoresis relative to control
Homo sapiens [15] = species: Homo sapiens; assay: Inhibition of DNA topoisomerase catalytic activity in human T47D nuclear extract at 20 uM using supercoiled pBR322 DNA as substrate after 24 hrs by ethidium bromide staining based agarose gel electrophoresis relative to control
Summary of the method: (§5)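 T47D cells at 5 × 10^5 per 60 mm dish were grown to 80% confluence, washed with FBS-free medium and treated 24 h. Nuclear extracts were prepared in HEPES/MgCl2/KCl/DTT/NP40 buffer, then extracted with NaCl buffer. The amount of extract that fully relaxes 100 ng pBR322 at 37 °C in 20 min was set as the unit. Products were run on agarose in TAE and stained with ethidium bromide (0.5 µg/mL).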

Homo sapiens [16] = species: Homo sapiens; assay: Inhibition of DNA topoisomerase catalytic activity in human T47D nuclear extract at 50 uM using supercoiled pBR322 DNA as substrate after 24 hrs by ethidium bromide staining based agarose gel electrophoresis relative to control; summary of the method: as §5

Chain of DNA topoisomerase 2-alpha (Homo sapiens) (P11388 whole entry): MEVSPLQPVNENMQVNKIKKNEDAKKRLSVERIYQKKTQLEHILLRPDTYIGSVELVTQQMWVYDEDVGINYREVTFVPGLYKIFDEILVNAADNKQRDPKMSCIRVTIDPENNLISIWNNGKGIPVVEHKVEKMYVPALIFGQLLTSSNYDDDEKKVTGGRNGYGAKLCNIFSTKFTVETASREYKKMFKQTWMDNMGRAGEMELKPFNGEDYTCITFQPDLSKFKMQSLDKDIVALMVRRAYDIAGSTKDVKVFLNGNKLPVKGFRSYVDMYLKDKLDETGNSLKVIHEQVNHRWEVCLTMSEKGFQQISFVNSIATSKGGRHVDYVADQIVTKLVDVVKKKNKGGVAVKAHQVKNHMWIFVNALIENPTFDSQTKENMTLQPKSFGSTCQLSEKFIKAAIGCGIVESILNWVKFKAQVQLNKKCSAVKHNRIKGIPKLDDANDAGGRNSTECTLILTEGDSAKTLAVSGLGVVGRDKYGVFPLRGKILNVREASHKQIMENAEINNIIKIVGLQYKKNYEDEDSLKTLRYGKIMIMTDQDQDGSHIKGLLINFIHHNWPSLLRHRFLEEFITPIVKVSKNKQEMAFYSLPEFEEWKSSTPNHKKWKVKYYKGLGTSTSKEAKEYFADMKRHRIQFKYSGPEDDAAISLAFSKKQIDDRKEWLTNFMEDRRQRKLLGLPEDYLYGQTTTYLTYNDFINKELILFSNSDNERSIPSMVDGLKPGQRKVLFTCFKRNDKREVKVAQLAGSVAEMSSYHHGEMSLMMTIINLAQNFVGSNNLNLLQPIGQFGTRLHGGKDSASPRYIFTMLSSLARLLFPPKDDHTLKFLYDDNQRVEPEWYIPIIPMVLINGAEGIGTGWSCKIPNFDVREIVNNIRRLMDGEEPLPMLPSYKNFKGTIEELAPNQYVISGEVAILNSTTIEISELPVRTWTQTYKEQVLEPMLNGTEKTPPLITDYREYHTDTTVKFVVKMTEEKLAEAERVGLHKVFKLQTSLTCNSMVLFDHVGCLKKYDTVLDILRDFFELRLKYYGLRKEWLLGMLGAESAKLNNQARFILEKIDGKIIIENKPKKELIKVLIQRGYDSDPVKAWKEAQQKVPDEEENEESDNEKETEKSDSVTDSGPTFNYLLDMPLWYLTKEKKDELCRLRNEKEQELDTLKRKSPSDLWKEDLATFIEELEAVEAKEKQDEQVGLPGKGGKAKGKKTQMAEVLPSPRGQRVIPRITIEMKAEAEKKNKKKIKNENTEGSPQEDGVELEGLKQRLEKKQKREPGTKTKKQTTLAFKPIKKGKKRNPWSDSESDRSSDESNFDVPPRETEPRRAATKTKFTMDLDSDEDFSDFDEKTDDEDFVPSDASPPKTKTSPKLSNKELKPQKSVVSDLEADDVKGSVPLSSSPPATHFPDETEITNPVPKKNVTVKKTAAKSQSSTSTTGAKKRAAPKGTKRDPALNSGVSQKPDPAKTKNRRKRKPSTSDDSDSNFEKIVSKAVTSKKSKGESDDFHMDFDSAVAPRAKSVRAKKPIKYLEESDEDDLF

| inhibition [1] [%] | inhibition [2] [%] | inhibition [3] [%] | inhibition [4] [%] | inhibition [5] [%] | inhibition [6] [%] | inhibition [7] [%] | inhibition [14] | inhibition (Homo sapiens [15]) [%] | inhibition (Homo sapiens [16]) [%] | Structure (SMILES) | IC50 [8] [µM] | IC50 [9] [nM] | IC50 [10] [µM] | IC50 [11] [µM] | IC50 [12] [µM] | IC50 [13] [µM] |
| --- | --- | --- | --- | --- | --- | --- | --- | --- | --- | --- | --- | --- | --- | --- | --- | --- |
| 55.9 | 33.3 | 22.7 | – | – | – | – | – | – | – | CO[C@@H]1[C@@H](OC(N)=O)[C@@H](O)[C@H](Oc2ccc3c(O)c(NC(=O)c4ccc(O)c(CC=C(C)C)c4)c(=O)oc3c2C)OC1(C)C | – | – | – | – | – | – |
| 0 | – | – | 69.7 | 53.5 | 95.1 | 92.2 | Active | 34.3 | 97 | Oc1ccc(-c2cc(-c3ccco3)nc3c2Cc2ccccc2-3)cc1 | 3.12 | 950 | 3.74 | 3.96 | 3.47 | 7.99 |

— ChEMBL document CHEMBL3877249, “Novel 2-aryl-4-(4'-hydroxyphenyl)-5H-indeno[1,2-b]pyridines as potent DNA non-intercalative topoisomerase catalytic inhibitors” (Eur J Med Chem, 2017)
